# Reference: ChEMBL document CHEMBL1795244, “Preliminary evaluation of a 3H imidazoquinoline library as dual TLR7/TLR8 antagonists” (Bioorg Med Chem, 2011)
# Active and inactive are the calls of the source. The calls are words filed in the database; no cut-off is given here.
# Key:
# [1] = biological target: T1, Toll-like receptor 7 (Homo sapiens) (UniProt Q9NYK1); assay: Antagonist activity at TLR7 expressed in HEK293 cells co-transfected with NF-kappaB/sAP gene assessed as inhibition of gardiquimod-induced NF-kappaB activation at 250 uM by reporter gene assay; type: functional, cell-based
# T1 sequence (whole entry): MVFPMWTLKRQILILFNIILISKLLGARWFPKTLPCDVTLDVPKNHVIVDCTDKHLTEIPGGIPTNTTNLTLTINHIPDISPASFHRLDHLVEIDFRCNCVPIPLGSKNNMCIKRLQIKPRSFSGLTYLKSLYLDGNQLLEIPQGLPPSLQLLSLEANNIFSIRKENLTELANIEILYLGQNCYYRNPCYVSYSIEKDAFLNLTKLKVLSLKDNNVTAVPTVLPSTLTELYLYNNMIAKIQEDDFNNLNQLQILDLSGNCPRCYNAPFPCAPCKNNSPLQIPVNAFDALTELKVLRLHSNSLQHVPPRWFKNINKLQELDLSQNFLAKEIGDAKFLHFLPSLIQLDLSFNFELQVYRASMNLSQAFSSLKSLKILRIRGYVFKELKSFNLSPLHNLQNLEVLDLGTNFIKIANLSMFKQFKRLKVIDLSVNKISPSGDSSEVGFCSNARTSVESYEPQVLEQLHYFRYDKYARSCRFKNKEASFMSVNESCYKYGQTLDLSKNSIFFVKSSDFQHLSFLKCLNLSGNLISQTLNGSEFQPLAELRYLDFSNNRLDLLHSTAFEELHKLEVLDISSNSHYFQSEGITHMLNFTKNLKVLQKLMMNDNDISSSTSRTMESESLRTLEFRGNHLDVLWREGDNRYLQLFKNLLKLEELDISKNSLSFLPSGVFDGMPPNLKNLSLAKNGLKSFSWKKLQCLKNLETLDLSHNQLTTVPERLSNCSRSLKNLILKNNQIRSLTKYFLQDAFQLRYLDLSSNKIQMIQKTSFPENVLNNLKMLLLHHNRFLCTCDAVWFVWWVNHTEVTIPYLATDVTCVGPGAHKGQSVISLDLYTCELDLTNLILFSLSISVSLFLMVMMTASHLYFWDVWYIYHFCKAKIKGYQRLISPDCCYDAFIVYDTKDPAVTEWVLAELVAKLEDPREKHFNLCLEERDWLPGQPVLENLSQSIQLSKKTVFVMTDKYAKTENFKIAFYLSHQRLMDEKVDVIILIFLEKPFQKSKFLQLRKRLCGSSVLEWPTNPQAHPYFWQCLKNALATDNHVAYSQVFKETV
# Procedure, shortened: (§1)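 HEK-Blue-7 cells (HEK293 stably carrying TLR7 plus NF-κB/AP-1-driven secreted alkaline phosphatase), kept in selection medium with zeocin and normocin. Seeded at ~10⁵ cells/mL and grown to confluency, then stimulated with gardiquimod 1 μg/mL while serially diluted compounds were added at the same time (highest 250 μM). Incubated overnight; supernatant sAP read with chromogen at 620 nm; duplicates or quadruplicates.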
# [2] = biological target: Toll-like receptor 8 (Homo sapiens) (UniProt Q9NR97); assay: Antagonist activity at TLR8 expressed in HEK293 cells co-transfected with NF-kappaB/sAP gene assessed as inhibition of CL075-induced NF-kappaB activation at 250 uM by reporter gene assay
# Toll-like receptor 8 = biological target: T2, Toll-like receptor 8 (Homo sapiens, UniProt Q9NR97); assay: Antagonist activity at TLR8 expressed in HEK293 cells co-transfected with NF-kappaB/sAP gene assessed as inhibition of CL075-induced NF-kappaB activation by reporter gene assay; type: functional, cell-based
# T2 sequence (Q9NR97 whole entry): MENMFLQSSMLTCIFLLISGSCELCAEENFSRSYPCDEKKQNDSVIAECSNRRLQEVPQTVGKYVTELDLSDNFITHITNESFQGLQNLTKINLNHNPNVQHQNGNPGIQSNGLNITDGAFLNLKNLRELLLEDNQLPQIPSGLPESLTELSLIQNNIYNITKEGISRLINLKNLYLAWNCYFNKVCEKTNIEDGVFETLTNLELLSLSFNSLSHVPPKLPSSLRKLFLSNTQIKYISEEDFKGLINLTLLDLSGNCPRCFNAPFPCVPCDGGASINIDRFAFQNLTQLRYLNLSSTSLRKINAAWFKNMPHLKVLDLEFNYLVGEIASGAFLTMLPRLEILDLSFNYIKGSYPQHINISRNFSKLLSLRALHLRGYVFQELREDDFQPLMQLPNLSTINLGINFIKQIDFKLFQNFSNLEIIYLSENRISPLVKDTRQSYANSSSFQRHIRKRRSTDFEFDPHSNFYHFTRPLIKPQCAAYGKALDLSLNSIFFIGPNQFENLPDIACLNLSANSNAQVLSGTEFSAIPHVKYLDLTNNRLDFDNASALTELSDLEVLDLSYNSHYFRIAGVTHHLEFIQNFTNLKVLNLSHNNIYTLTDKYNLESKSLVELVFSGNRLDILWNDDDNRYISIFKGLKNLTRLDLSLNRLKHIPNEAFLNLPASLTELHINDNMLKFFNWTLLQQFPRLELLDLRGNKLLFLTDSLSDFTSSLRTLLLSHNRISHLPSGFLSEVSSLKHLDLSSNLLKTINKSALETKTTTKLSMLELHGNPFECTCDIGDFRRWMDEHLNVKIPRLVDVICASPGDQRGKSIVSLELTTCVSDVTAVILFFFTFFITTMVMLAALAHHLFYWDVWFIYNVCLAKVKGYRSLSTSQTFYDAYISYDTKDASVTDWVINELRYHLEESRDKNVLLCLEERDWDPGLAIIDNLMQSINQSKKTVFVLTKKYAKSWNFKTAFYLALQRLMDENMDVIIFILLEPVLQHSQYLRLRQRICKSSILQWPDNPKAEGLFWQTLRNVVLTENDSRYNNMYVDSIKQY
# Toll-like receptor 7 [3] = biological target: T3, Toll-like receptor 7 (Homo sapiens, UniProt Q9NYK1); assay: Antagonist activity at TLR7 expressed in HEK293 cells co-transfected with NF-kappaB/sAP gene assessed as inhibition of 1 ug/ml of gardiquimod-induced NF-kappaB activation by reporter gene assay; type: functional, cell-based; procedure, shortened: as §1
# T3 sequence (Q9NYK1 whole entry): T1 sequence (whole entry)
# Toll-like receptor 7 [4] = biological target: T3, Toll-like receptor 7; assay: Antagonist activity at TLR7 expressed in HEK293 cells co-transfected with NF-kappaB/sAP gene assessed as inhibition of 250 ng/ml of gardiquimod-induced NF-kappaB activation by reporter gene assay
Compound,inhibition [1],inhibition [2],IC50 (Toll-like receptor 8) [µM],IC50 (Toll-like receptor 7 [3]) [µM],IC50 (Toll-like receptor 7 [4]) [µM]
CCNCc1nc2c3ccccc3ncc2n1CCCO,inactive,inactive,,,
OCCCn1c(-c2ccccc2)nc2c3ccccc3ncc21,inactive,,37.2,,
C#CCn1c(CNCC)nc2c3ccccc3ncc21,,,28.1,26.1,
COc1ccc(Cn2c(-c3ccccc3)nc3c4ccccc4[n+](Cc4ccc(OC)cc4)cc32)cc1,,,4.55,2.79,0.82
CCNCc1nc2c3ccccc3ncc2n1C,,,,30.4,
Cn1c(-c2ccccc2)nc2c3ccccc3ncc21,,,25.8,21.6,
CCNCc1nc2c3ccccc3ncc2n1Cc1ccc(OC)cc1,,,59.6,28,
Cn1c(C2CCCCC2)nc2c3ccccc3ncc21,,,24.3,22,
C#CCn1c(-c2ccccc2)nc2c3ccccc3ncc21,,,13.7,14.8,
COc1ccc(Cn2c(C3CCCCC3)nc3c4ccccc4ncc32)cc1,,,40,19.9,
OCCCn1c(C2CCCCC2)nc2c3ccccc3ncc21,inactive,,20.3,,
CCCCCCCCCc1nc2c3ccccc3ncc2n1CCCO,inactive,,4.81,,
CCNCc1nc2c3ccccc3[n+]([O-])cc2n1CC(C)(C)O,inactive,,46.5,,
C#CCn1c(CCCCCCCCC)nc2c3ccccc3ncc21,,,10.1,8.58,
C#CCn1c(C2CCCCC2)nc2c3ccccc3ncc21,,,21.1,21.9,
CC(C)(O)Cn1c(C2CCCCC2)nc2c3ccccc3ncc21,inactive,,38.7,,
CC(C)(O)Cn1c(-c2ccccc2)nc2c3ccccc3ncc21,inactive,,38.4,,
CCCCCCCCCc1nc2c3ccccc3ncc2n1C,,,,10.1,
CCNCc1nc2c3ccccc3nc(NC(=O)c3ccccc3)c2n1CC(C)(C)O,inactive,,21.2,,
COc1ccc(Cn2c(-c3ccccc3)nc3c4ccccc4ncc32)cc1,inactive,inactive,,,
CCCCCCCCCc1nc2c3ccccc3ncc2n1CC(C)(C)O,,,,14.4,
CCCCCCCCCc1nc2c3ccccc3ncc2n1Cc1ccc(OC)cc1,,,,19.4,
